Series [1] addresses T1, Toll-like receptor 4 (Homo sapiens, UniProt O00206). As to the kind of experiment: Inhibition of LPS-induced TLR4 activation (unknown origin) expressed in HEK293 Blue cells compound treated for 30 mins prior LPS treatment measured after 2 to 4 hrs by spectrophotometry. In kind it is cell-based. A digest of the protocol:
(§1)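 HEK-Blue cells stably transfected with TLR4, MD-2 and CD14 carry a secreted alkaline phosphatase reporter under an NF-κB/AP-1-inducible promoter. TLR4 activation by endotoxin was monitored through secreted alkaline phosphatase.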

The target of series [2] is T1, Toll-like receptor 4. As to the kind of experiment: Agonist activity at human TLR4 expressed in HEK293 cells co-transfected with human MD-2/CD14 assessed as receptor signal after 2 to 4 hrs by dual luciferase reporter gene assay. In kind it is cell-based. A digest of the protocol:
(§2)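 Cells were treated with increasing compound concentrations, with or without LPS stimulation (5 nM). Signal is dual-luciferase, normalized, and representative of three independent experiments.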
For orientation: Reporter assays use an easily measured gene product as a stand-in for the process of interest.

In series [3] the target is T2, Toll-like receptor 4 (Mus musculus) (UniProt Q9QUK6).
T2 sequence (whole entry): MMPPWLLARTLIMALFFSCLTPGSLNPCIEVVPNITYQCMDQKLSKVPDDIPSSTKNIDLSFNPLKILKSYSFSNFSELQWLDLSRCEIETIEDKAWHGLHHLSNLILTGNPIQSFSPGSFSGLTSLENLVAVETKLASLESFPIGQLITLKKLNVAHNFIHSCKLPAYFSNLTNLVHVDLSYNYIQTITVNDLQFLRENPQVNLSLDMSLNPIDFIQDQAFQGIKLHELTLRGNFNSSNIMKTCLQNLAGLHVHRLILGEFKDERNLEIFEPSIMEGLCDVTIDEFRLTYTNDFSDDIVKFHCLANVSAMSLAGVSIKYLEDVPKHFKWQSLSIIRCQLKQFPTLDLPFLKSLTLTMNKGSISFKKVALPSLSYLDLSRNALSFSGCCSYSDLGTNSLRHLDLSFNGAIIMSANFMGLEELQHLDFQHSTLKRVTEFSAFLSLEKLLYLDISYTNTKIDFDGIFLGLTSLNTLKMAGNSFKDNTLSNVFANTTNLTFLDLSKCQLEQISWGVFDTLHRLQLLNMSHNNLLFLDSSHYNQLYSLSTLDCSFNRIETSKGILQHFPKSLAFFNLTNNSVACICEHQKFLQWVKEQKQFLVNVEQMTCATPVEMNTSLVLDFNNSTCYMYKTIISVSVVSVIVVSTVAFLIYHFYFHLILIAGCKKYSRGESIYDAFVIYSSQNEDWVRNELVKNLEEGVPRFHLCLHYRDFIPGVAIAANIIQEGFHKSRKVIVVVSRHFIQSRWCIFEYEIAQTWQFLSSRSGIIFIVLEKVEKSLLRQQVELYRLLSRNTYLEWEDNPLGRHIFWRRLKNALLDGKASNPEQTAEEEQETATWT
As to the kind of experiment: Agonist activity at mouse TLR4 expressed in HEK293 cells co-transfected with mouse MD-2/CD14 assessed as receptor signal after 2 to 4 hrs by dual luciferase reporter gene assay. In kind it is cell-based. A digest of the protocol: as §2

Series [4] addresses T1, Toll-like receptor 4. Briefly: Antagonist activity at human TLR4 expressed in HEK293 cells co-transfected with human MD-2/CD14 assessed as inhibition of LPS-stimulated receptor signal after 2 to 4 hrs by dual luciferase reporter gene assay. It is filed as cell-based. A digest of the protocol:
as §2

Series [5] concerns the target T2, Toll-like receptor 4 (Mus musculus). Briefly: (§3) Antagonist activity at mouse TLR4 expressed in HEK293 cells co-transfected with mouse MD-2/CD14 assessed as inhibition of LPS-stimulated receptor signal after 2 to 4 hrs by dual luciferase reporter gene assay. In kind it is cell-based. A digest of the protocol:
as §2

For series [6], the target named is T1, Toll-like receptor 4. As to the kind of experiment: Agonist activity at TLR4 (unknown origin) expressed in HEK293 Blue cells measured after 2 to 4 hrs by spectrophotometry. It is filed as cell-based. The gist of the method: as §1
For series [7], the system named is HEK293. Briefly: Cytotoxicity against HEK-Blue cells after 3 hrs by MTT assay. It is filed as cell-based. Conditions: human, hek293, 3 h. Background: Tetrazolium dyes change colour on reduction, which living cells bring about.
Series [8] has as its target T3, Toll-like receptor 4 (Mus musculus, UniProt Q9QUK6).
T3 sequence (Q9QUK6 whole entry): T2 sequence (whole entry)
The series is described as §3. In kind it is cell-based. The gist of the method:
as §2

Series [9] concerns the target T2, Toll-like receptor 4 (Mus musculus). As to the kind of experiment: Antagonist activity at mouse TLR4 in mouse BMDM cells assessed as inhibition of LPS-stimulated IL-6 production at 1 to 2 uM for 1 hr before LPS treatment by ELISA. It is filed as cell-based. The gist of the method: (§4)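 Bone marrow-derived murine macrophages in RPMI with 10% FBS were pretreated with compound (0–2 µM), and LPS was added 1 hour later. After overnight incubation, IL-6 and TNF-α in the medium were measured by ELISA. Cells not given LPS served as negative controls.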
On the technique in general: An ELISA detects its analyte on a solid surface through an enzyme-linked reagent.

Series [10] has the same target. Briefly: Antagonist activity at mouse TLR4 in mouse BMDM cells assessed as inhibition of LPS-stimulated TNFalpha production at 1 to 2 uM for 1 hr before LPS treatment by ELISA. In kind it is cell-based. The gist of the method: as §4
Series [11] shares this target. As to the kind of experiment: Antagonist activity at mouse TLR4 in mouse BMDM cells assessed as inhibition of LPS-stimulated IL-6 production at 0.1 to 0.5 uM for 1 hr before LPS treatment by ELISA. In kind it is cell-based. The gist of the method: as §4
For series [12] the target is unchanged. Briefly: Antagonist activity at mouse TLR4 in mouse BMDM cells assessed as inhibition of LPS-stimulated TNFalpha production at 0.1 to 0.5 uM for 1 hr before LPS treatment by ELISA. In kind it is cell-based. The gist of the method:
as §4

A short description of series [13]: Amphiphilicity of the compound assessed as critical micelle concentration by spectrofluorophotometry. In kind it is physicochemical. A digest of the protocol:
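The CMC in aqueous solution was determined from the polarity-dependent change in the fluorescence spectrum of pyrene as it partitions into micelles formed by the compound.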

The test system of series [14] is Mus musculus. Briefly: Immunosuppressive C57/B16 mouse assessed as inhibition of LPS-induced immune activation measured as TNFalpha secretion at 2 x 10^-7 mol, ip 1 hr prior LPS challenge by ELISA. In kind it is functional, organism-based. The gist of the method: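 C57/Bl6 mice were given compound i.p. at 2·10^-7 mol/mouse, then LPS i.p. (1·10^-9 mol/mouse) 1 hour later. Sera were collected three hours after LPS and serum TNF-α concentration was determined.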

The target of series [15] is T1, Toll-like receptor 4. As to the kind of experiment: Agonist activity at TLR4 (unknown origin) expressed in HEK293 Blue cells measured after 2 to 4 hrs by spectrophotometry.
The target of series [16] is T2, Toll-like receptor 4 (Mus musculus). Briefly: Antagonist activity at mouse TLR4 in mouse BMDM cells assessed as inhibition of LPS-stimulated IL-6 production compound treated for 1 hr before LPS challenge by ELISA. In kind it is cell-based. The gist of the method:
as §4

Series [17] shares this target. Briefly: Antagonist activity at mouse TLR4 in mouse BMDM cells assessed as inhibition of LPS-stimulated TNFalpha production compound treated for 1 hr before LPS challenge by ELISA. It is filed as cell-based. The gist of the method:
as §4

Series [18] shares this target. Briefly: Activation of mouse TLR4 in mouse BMDM cells by ELISA. It is filed as cell-based.

What is called IC50 is the point on the concentration scale where inhibition reaches its midpoint.

The source made the active and inactive calls. The calls are words filed in the database; no cut-off is given here.

T1 sequence (O00206 whole entry): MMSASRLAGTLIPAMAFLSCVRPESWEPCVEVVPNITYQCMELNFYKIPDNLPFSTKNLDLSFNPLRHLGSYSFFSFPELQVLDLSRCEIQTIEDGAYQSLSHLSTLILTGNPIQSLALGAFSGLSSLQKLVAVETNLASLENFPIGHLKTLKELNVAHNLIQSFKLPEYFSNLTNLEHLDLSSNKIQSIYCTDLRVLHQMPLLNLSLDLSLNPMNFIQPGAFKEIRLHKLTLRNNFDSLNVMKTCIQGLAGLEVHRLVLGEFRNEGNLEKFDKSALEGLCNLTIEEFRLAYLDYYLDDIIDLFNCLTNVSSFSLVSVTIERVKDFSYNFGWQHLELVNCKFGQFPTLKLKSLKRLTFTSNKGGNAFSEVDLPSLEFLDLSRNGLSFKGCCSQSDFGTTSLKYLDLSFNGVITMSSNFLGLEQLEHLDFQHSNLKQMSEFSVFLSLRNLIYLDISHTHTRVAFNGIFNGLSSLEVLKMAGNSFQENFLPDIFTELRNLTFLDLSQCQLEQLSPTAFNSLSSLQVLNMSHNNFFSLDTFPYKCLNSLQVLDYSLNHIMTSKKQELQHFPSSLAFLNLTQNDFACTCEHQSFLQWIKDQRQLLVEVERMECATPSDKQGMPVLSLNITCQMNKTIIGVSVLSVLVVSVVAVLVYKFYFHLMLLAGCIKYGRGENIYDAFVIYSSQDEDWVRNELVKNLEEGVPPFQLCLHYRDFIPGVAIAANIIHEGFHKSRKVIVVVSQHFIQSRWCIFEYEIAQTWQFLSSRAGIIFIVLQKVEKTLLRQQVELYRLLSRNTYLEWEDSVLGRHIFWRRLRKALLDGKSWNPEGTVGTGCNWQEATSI

On to `CCCCCCCCCCCCCCO[C@H]1[C@@H](OC)O[C@H](CSCCN)[C@@H](O)[C@@H]1OCCCCCCCCCCCCCC`, for which, in series [1], the inhibition result is “inactive”. Moreover, the outcome in series [2], in series [3], in [4] and in [5] was inactive.
`CCCCCC(=O)O[C@@H]1[C@H](OC(=O)CCCCC)[C@@H](O[C@H]2O[C@H](Cn3cc(CN(CCN)CCN)nn3)[C@@H](OC(=O)CCCCC)[C@H](OC(=O)CCCCC)[C@H]2OC(=O)CCCCC)O[C@H](Cn2cc(CN(CCN)CCN)nn2)[C@H]1OC(=O)CCCCC`: the IC50 in series [1] was found to be 0.6 µM; in [4], 0.2 µM; in [8], 0.2 µM. For the same compound, the inhibition entry in [1], in series [4], in series [5], in series [9] and in series [10] was “Dose-dependent effect” in each case. In addition, the outcome in [6], in series [2], in series [3] and in [15] was inactive. The Activity entry in series [7] is reported as “Non-toxic”. Besides, the inhibition result in series [11] and in series [12] was “inactive” in each case. In addition, the CMC in series [13] is 350 µM. In series [14], the inhibition entry is “Active”.
Consider `CCCCCC(=O)O[C@@H]1[C@H](OC(=O)CCCCC)[C@@H](O[C@H]2O[C@H](Cn3cc(CNC(=S)NCCN)nn3)[C@@H](OC(=O)CCCCC)[C@H](OC(=O)CCCCC)[C@H]2OC(=O)CCCCC)O[C@H](Cn2cc(CNC(=S)NCCN)nn2)[C@H]1OC(=O)CCCCC`, for which the IC50 is 5 µM in series [1], 0.6 µM in series [4] and 0.6 µM in series [8]. Also, the inhibition result in series [1], in [4] and in series [5] was “Dose-dependent effect” throughout. Besides, the result in series [6], in [2], in series [3] and in [15] was inactive. Besides, the Activity entry in series [7] is reported as “Non-toxic”. Further, the CMC in [13] worked out at 10.9 µM.
Regarding `CCCCCC(=O)O[C@@H]1[C@@H](OC(=O)CCCCC)[C@@H](OC)O[C@H](CSCCNC(=S)NCCN(CCN)CCN)[C@H]1OC(=O)CCCCC.Cl`, the IC50 in [1] turned out to be 3.7 µM; in series [4], 3.9 µM; in [8] it was 3.3 µM. The inhibition entry in series [1], in [4] and in series [5] was “Dose-dependent effect” throughout. The result in [6], in series [2], in [3], in series [18] and in series [15] was inactive. Also, in series [7], the Activity entry is “Non-toxic”. The inhibition entry in [16] and in series [17] was “inactive” in each case. For the same compound, the CMC in series [13] is 59.7 µM.
On to `CCCCCCO[C@@H]1[C@@H](OCCCCCC)[C@@H](OC)O[C@H](CN)[C@H]1OCCCCCC`, for which, in [1], the inhibition result was “inactive”. Also, the result in series [2], in series [3], in series [4] and in [5] was inactive.
Consider `CCCCCCO[C@@H]1[C@H](OCCCCCC)[C@@H](O[C@H]2O[C@H](CSCCN)[C@@H](OCCCCCC)[C@H](OCCCCCC)[C@H]2OCCCCCC)O[C@H](CSCCN)[C@H]1OCCCCCC`, for which the inhibition entry in [1] was “inactive”. Also, the result in series [2], in [3], in series [4] and in [5] was inactive.
Turning to `CCCCCC(=O)O[C@@H]1[C@H](OC(=O)CCCCC)[C@@H](O[C@H]2O[C@H](CSCCN)[C@@H](OC(=O)CCCCC)[C@H](OC(=O)CCCCC)[C@H]2OC(=O)CCCCC)O[C@H](CSCCN)[C@H]1OC(=O)CCCCC`, the IC50 came to 1.3 µM in series [1], 1.4 µM in [4] and 0.8 µM in series [8]. Besides, the inhibition entry in series [1], in series [4] and in [5] was “Dose-dependent effect” in each case. Also, the result in series [6], in [2], in series [3], in series [18] and in [15] was inactive. Also, in series [7], the Activity entry is “Non-toxic”. In addition, the inhibition entry in series [16] and in [17] was “inactive” in each case. In [13], the CMC was determined as 97.7 µM.
Turning to `CCCCCCCCCCCCCCO[C@@H]1[C@H](OCCCCCCCCCCCCCC)[C@@H](O[C@H]2O[C@H](CSCCN)[C@@H](OCCCCCCCCCCCCCC)[C@H](OCCCCCCCCCCCCCC)[C@H]2OCCCCCCCCCCCCCC)O[C@H](CSCCN)[C@H]1OCCCCCCCCCCCCCC`, the inhibition result in series [1] is “inactive”. Besides, the outcome in series [2], in [3], in series [4] and in [5] was inactive.
For the compound `CCCCCC(=O)O[C@@H]1[C@@H](OC(=O)CCCCC)[C@@H](OC)O[C@H](Cn2cc(CN(CCNC(=S)NCCN)CCNC(=S)NCCN)nn2)[C@H]1OC(=O)CCCCC`, in series [1], the inhibition entry is “inactive”. Also, the result in series [2], in series [3], in [4] and in [5] was inactive.
In the case of `CCCCCCO[C@H]1[C@@H](OC)O[C@H](CSCCN)[C@@H](O)[C@@H]1OCCCCCC`, the inhibition result in series [1] is “inactive”. Also, the outcome in series [2], in series [3], in series [4] and in series [5] was inactive.
